In ChEMBL document CHEMBL1144181, “Achiral oligoamines as versatile tool for the development of aspartic protease inhibitors” (Bioorg Med Chem, 2008):
pIC50, pKi: −log10 of the molar value.

How the values were obtained:
Protease = Protease (Human immunodeficiency virus 1, UniProt Q9YQ12); assay: Inhibition of recombinant HIV1 protease expressed in Escherichia coli by fluorescence technique
[1] = Inhibition of Plasmodium recombinant plasmepsin-4 expressed in Escherichia coli by fluorescence technique
Procedure, shortened: (§1)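 The recombinant enzyme was expressed in E. coli and purified. It was assayed at room temperature in 100 mM NaAc, pH 4.5, with 1 mg/mL BSA and 4% final DMSO. The substrate was Abz-Thr-Ile-Nle-(p-NO2-Phe)-Gln-Arg-NH2, read by fluorescence increase (ex 337, em 410 nm). IC50 came from nonlinear regression of vi/v0 versus inhibitor concentration, and Ki = IC50/[1+(S/Km)].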

Beta-secretase 1 = Beta-secretase 1 (Homo sapiens, UniProt P56817); assay: Inhibition of recombinant beta secretase 1 by fluorescence technique
Sequence of Beta-secretase 1 (P56817 whole entry): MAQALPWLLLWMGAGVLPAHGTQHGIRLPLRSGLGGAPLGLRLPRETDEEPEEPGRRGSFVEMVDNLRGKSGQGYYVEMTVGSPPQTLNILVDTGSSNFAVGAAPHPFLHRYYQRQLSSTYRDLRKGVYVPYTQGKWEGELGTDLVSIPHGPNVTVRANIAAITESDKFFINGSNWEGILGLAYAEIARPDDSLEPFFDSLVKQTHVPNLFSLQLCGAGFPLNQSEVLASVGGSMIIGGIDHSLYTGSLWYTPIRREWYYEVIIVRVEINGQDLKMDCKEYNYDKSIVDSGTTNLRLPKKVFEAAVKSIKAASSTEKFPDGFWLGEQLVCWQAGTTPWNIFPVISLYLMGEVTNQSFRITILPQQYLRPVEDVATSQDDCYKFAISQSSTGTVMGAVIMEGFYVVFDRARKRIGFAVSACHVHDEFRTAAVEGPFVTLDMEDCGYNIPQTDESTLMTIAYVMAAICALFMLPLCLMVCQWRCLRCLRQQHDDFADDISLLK

Renin = biological target: T1, Renin (Homo sapiens, UniProt P00797); assay: Inhibition of recombinant renin by fluorescence technique
T1 sequence (P00797 whole entry): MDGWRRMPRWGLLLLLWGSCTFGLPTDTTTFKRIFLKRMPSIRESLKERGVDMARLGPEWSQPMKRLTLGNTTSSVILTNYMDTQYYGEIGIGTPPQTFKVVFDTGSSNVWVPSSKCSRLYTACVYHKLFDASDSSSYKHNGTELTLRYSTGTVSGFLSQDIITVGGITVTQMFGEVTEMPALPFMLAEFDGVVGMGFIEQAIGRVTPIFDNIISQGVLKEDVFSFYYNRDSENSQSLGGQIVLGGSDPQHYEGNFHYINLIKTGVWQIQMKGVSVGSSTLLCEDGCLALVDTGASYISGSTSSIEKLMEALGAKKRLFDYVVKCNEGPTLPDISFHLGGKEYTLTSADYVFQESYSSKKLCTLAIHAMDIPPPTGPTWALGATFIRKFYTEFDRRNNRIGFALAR

[2] = Inhibition of Plasmodium recombinant plasmepsin-2 expressed in Escherichia coli by fluorescence technique; procedure, shortened: as §1
[3] = Inhibition of pig pepsin by fluorescence technique; design: species or system Sus scrofa

Sequence of Protease (Q9YQ12 whole entry): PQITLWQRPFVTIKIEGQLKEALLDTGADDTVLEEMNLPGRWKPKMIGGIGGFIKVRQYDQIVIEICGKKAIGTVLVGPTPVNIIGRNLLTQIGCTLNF

Compound	pKi (Protease)	pKi [1]	pIC50 (Beta-secretase 1)	pIC50 (Renin)	pKi [2]	pKi [3]	pKi (Renin)	pIC50 [3]	pIC50 (Protease)	pKi (Beta-secretase 1)
CC(C)CN(C[C@@H](O)[C@H](Cc1ccccc1)NC(=O)O[C@H]1CCOC1)S(=O)(=O)c1ccc(N)cc1	6.05	–	–	–	–	–	–	–	–	–
O=S(=O)(c1ccccc1)N(CCNCCN(Cc1ccccc1)S(=O)(=O)c1ccccc1)Cc1ccccc1	5.42	4.44	< 3.60	< 3.60	5.15	5.24	–	–	–	–
O=C(Cc1ccccc1)N(CCCNCCCN(Cc1ccccc1)C(=O)Cc1ccccc1)Cc1ccccc1	–	3.77	< 3.60	–	3.92	–	4.80	< 3.60	< 3.60	–
O=S(=O)(c1ccccc1)N(CCCNCCCN(Cc1ccccc1)S(=O)(=O)c1ccccc1)Cc1ccccc1	–	4.38	–	< 3.60	4.68	–	–	< 3.60	< 3.60	3.82
O=C(Cc1ccccc1)N(CCCNCCN(Cc1ccccc1)C(=O)Cc1ccccc1)Cc1ccccc1	–	4.25	< 3.60	< 3.60	4.20	–	–	< 3.60	< 3.60	–
O=C(Cc1ccccc1)N(CCNCCN(Cc1ccccc1)C(=O)Cc1ccccc1)Cc1ccccc1	–	4.01	< 3.60	–	4.04	–	5.24	< 3.60	< 3.60	–
CC(C)CN(CCNCCN(CC(C)C)S(=O)(=O)c1ccc(N)cc1)S(=O)(=O)c1ccc(N)cc1	–	4.25	< 3.60	< 3.60	5.17	5.32	–	–	–	–
Nc1ccc(S(=O)(=O)N(CCCNCCN(Cc2ccccc2)S(=O)(=O)c2ccc(N)cc2)Cc2ccccc2)cc1	–	5.12	< 3.60	< 3.60	4.66	–	–	< 3.60	< 3.60	–
Nc1ccc(S(=O)(=O)N(CCCNCCCN(Cc2ccccc2)S(=O)(=O)c2ccc(N)cc2)Cc2ccccc2)cc1	–	4.70	–	< 3.60	5.55	5.40	–	–	< 3.60	4.19
Nc1ccc(S(=O)(=O)N(CCNCCN(Cc2ccccc2)S(=O)(=O)c2ccc(N)cc2)Cc2ccccc2)cc1	–	5.12	< 3.60	< 3.60	5.38	5.41	–	–	–	–
O=S(=O)(c1ccccc1)N(CCCNCCN(Cc1ccccc1)S(=O)(=O)c1ccccc1)Cc1ccccc1	4.85	4.77	< 3.60	< 3.60	4.74	4.82	–	–	–	–
CC(C)CN(CCNCCN(CC(C)C)S(=O)(=O)c1ccccc1)S(=O)(=O)c1ccccc1	5.00	4.06	< 3.60	< 3.60	4.64	5.35	–	–	–	–
